Laboratory results from ChEMBL document CHEMBL1146089, “Development of the first potential covalent inhibitors of anandamide cellular uptake” (J Med Chem, 2006).

How the values were obtained:
RBL-2H3 [1] = assay: Inhibition of uptake of [14C]anandamide co-incubated with RBL2H3 cells expressing AEA membrane transporter; format: functional, cell-based; settings: Rattus norvegicus
Procedure, shortened: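 RBL-2H3 cells incubated with [14C]AEA for 5 min at 37 °C with increasing compound concentrations, sometimes after a 10 min preincubation with compound. Uptake was taken as residual [14C]AEA in the medium after CHCl3/CH3OH 2:1 extraction and scintillation counting. Nonspecific binding was measured with 100 µM AEA. IC50 calculated, mean ± SE, N = 3.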

RBL-2H3 [2] = assay: Inhibition of uptake of [14C]anandamide pre-incubated for 1 hr with intact RBL2H3 cells expressing AEA membrane transporter; format: functional, cell-based; settings: Rattus norvegicus
Procedure, shortened: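 RBL-2H3 cells preincubated with compound 60 min at 25 °C under normal lab light. Cells then washed 3× with medium containing 0.2% BSA and 2× with BSA-free medium, then given [14C]AEA for 5 min without inhibitor. Uptake was taken as residual [14C]AEA in the medium (CHCl3/CH3OH 2:1 extraction, scintillation counting). IC50, N = 3.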

[3] = target: T1, Fatty-acid amide hydrolase 1 (Rattus norvegicus, UniProt P97612); assay: Inhibition of [14C]anandamide hydrolysis in rat brain membrane
T1 sequence (P97612 whole entry): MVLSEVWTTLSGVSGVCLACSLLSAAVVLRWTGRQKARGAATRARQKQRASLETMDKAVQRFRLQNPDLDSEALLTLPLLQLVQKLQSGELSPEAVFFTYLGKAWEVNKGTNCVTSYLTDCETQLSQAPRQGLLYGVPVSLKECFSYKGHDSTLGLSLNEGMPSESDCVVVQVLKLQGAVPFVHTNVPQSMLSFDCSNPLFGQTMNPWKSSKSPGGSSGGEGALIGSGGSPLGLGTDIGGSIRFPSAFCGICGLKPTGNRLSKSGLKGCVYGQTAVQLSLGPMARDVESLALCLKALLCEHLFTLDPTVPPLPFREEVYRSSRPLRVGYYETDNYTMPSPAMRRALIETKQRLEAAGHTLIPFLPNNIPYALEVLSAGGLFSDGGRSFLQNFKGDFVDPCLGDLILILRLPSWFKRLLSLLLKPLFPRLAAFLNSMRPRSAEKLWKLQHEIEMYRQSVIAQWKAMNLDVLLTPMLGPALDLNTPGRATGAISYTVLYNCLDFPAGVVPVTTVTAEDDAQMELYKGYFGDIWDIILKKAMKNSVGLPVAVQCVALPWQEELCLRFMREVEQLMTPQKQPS

[4] = target: T1, Fatty-acid amide hydrolase 1; assay: Inhibition of [14C]anandamide hydrolysis in rat brain membrane in the absence of UV irradiation; format: functional, cell membranes
C6 [5] = assay: Inhibition of [14C]anandamide uptake in C6 cells expressing AEA membrane transporter in dark at 10 uM; format: functional; settings: Rattus norvegicus
Procedure, shortened: (§1)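 Rat C6 glioma cells preincubated with compound 8 min at 25 °C, either in the dark or under UV light (315-400 nm, 125W). Cells then washed 3× with medium containing 0.2% BSA and 2× with BSA-free medium, then given [14C]AEA for 5 min with no inhibitor present. Uptake was taken as residual [14C]AEA in the medium (CHCl3/CH3OH 2:1 extraction, scintillation counting). Nonspecific binding was measured with 100 µM AEA. Values are % inhibition, mean ± SE, N = 3 or 6.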

C6 [6] = assay: Inhibition of [14C]anandamide uptake in C6 cells expressing AEA membrane transporter in dark at 5 uM; format: functional; settings: Rattus norvegicus; procedure, shortened: as §1
C6 [7] = assay: Inhibition of [14C]anandamide uptake in C6 cells expressing AEA membrane transporter under UV irradiation at 5 uM; format: functional; settings: Rattus norvegicus, C6, light or radiation study; procedure, shortened: as §1
C6 [8] = assay: Inhibition of [14C]anandamide uptake in C6 cells expressing AEA membrane transporter under UV irradiation at 10 uM; format: functional; settings: Rattus norvegicus, C6, light or radiation study; procedure, shortened: as §1

Row | SMILES | IC50 (RBL-2H3 [1]) [µM] | IC50 [3] [µM] | IC50 [4] [µM] | other results
1 | CCCCCCCC/C=C/CCCCCCCC(=O)N[C@H](CO)Cc1ccc(C(=O)c2ccccc2)cc1 | 10 |  |  | 
2 | CCCCCCCC/C=C\CCCCCCCC(=O)N[C@H](Cc1ccc(O)cc1)C(=O)CI | > 25 | > 50 | > 50 | 
3 | CCCCCCCC/C=C\CCCCCCCC(=O)N[C@H](Cc1ccc(O)cc1)C(=O)COC(=O)c1c(Cl)cccc1Cl | 7.5 | > 50 | > 50 | IC50 (RBL-2H3 [2]): > 25 µM
4 | CCCCCCCC/C=C\CCCCCCCC(=O)N[C@@H](Cc1ccc(O)cc1)C(=O)CCl | 10 | > 50 | > 50 | IC50 (RBL-2H3 [2]): > 25 µM
5 | CCCCCCCC/C=C\CCCCCCCC(=O)N[C@@H](CO)Cc1ccc(C(=O)c2ccc(O)cc2)cc1 | 8.1 |  |  | 
6 | CCCCCCCC/C=C\CCCCCCCC(=O)N[C@H](CO)Cc1ccc(C(=O)c2ccccc2)cc1 | 6 |  |  | inhibition at 10 µM (C6 [5]): 65.8%; inhibition at 5 µM (C6 [6]): 37.5%; inhibition at 5 µM (C6 [7]): 30.3%; inhibition at 10 µM (C6 [8]): 57.2%
7 | [N-]=[N+]=Nc1ccc(I)cc1C(=O)OCC/C=C\CCCCCCCC(=O)N[C@H](CO)Cc1ccc(O)cc1 | 11 | > 50 | > 50 | inhibition at 10 µM (C6 [5]): 32.8%; inhibition at 10 µM (C6 [8]): 60%
8 | CCCCCCCC/C=C\CCCCCCCC(=O)N[C@@H](CO)Cc1ccc(C(=O)C=[N+]=[N-])cc1 | > 25 |  |  | 
9 | O=C(CCCCCCC/C=C\CCOC(=O)c1ccccc1)N[C@H](CO)Cc1ccc(O)cc1 | > 25 | > 50 | > 50 | 
10 | CCCCCCCC/C=C\CCCCCCCC(=O)N[C@H](CO)Cc1ccc(C(=O)C=[N+]=[N-])cc1 | > 25 |  |  | 
11 | CCCCCCCC/C=C\CCCCCCCC(=O)N[C@H](Cc1ccc(O)cc1)C(=O)CCl | > 25 | > 50 | > 50 | 
12 | CCCCCCCC/C=C\CCCCCCCC(=O)N[C@@H](Cc1ccc(O)cc1)C(=O)COC(=O)c1c(Cl)cccc1Cl | 16.1 | > 50 | > 50 | IC50 (RBL-2H3 [2]): > 25 µM
13 | CCCCCCCC/C=C\CCCCCCCC(=O)N[C@@H](Cc1ccc(O)cc1)C(=O)CI | > 25 | > 50 | > 50 | 
14 | CCCCCCCC/C=C\CCCCCCCC(=O)N[C@H](CO)Cc1ccc(C(=O)c2ccc(O)cc2)cc1 | 10.1 |  |  | inhibition at 10 µM (C6 [5]): 73.6%; inhibition at 5 µM (C6 [6]): 28.3%; inhibition at 5 µM (C6 [7]): 68.6%; inhibition at 10 µM (C6 [8]): 73.2%

Further lines, with some results ahead:

Row | IC50 (RBL-2H3 [1]) [µM] | IC50 [3] [µM] | IC50 [4] [µM] | SMILES | other results
15 | 10.2 |  |  | O=C(CCCCCCC/C=C\CCCCCCCCBr)N[C@H](CO)Cc1ccc(O)cc1 | IC50 (RBL-2H3 [2]): > 25 µM
16 | 23.1 |  |  | N#CCCCCCCCC/C=C\CCCCCCCC(=O)N[C@H](CO)Cc1ccc(O)cc1 | 
17 | > 25 |  |  | N#CCCCCCCCC/C=C\CCCCCCCC(=O)N[C@@H](CO)Cc1ccc(O)cc1 | 
18 | 10.8 |  |  | O=C(CCCCCCC/C=C\CCCCCCCCI)N[C@H](CO)Cc1ccc(O)cc1 | IC50 (RBL-2H3 [2]): > 25 µM
19 | 20.1 |  |  | O=C(CCCCCCC/C=C\CCCCCCCCBr)N[C@@H](CO)Cc1ccc(O)cc1 | 
20 | 14 |  |  | O=C(CCCCCCC/C=C\CCCCCCCCI)N[C@@H](CO)Cc1ccc(O)cc1 | IC50 (RBL-2H3 [2]): > 25 µM
21 | > 25 |  |  | CCCCCCCC/C=C\CCCCCCCC(=O)N[C@H](CO)Cc1ccc(C(=O)CCl)cc1 | 
